Assay [1] concerns HeLa. The assay is described as follows: Induction of ROS generation in human HeLa cells at 5 uM after 4 to 8 hrs in presence of NAC by DCFH-DA staining-based fluorescence spectrophotometric analysis. The assay is classed as functional, cell-based. The method, boiled down: (§1)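 DCFH-DA ROS: HeLa or MCF-7 cells at 2×10^6/well cultured 12 h, treated 4 or 8 h; t-BHP (10 μM) is the positive control. DCFH-DA 10 μM added for 10 min at 37 °C, cells washed twice with PBS. Fluorescence read at ex 485/em 520 nm. For the NAC arm, NAC (5 mM) is added to the medium before treatment.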

The subject of assay [2] is HeLa. The assay is described as follows: Induction of apoptosis in human HeLa cells assessed as early apoptotic cells at 1 uM after 12 hrs by annexin-V FITC/propidium iodide staining based flow cytometric analysis relative to control. The assay is classed as functional. The procedure, abridged:
(§2)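 Cells were grown in DMEM with 10% heat-inactivated FBS at 37 °C and 5% CO₂, then plated at 500,000 cells/well in 24-well plates. They were treated from a DMSO stock (DMSO ≤0.1%) for 8, 12 or 16 h. After a PBS wash, cells were resuspended in binding buffer (10 mM HEPES pH 7.4, 2.5 mM CaCl₂, 140 mM NaCl, 0.1% BSA), stained 40 min with FITC-annexin V, then with PI, and run on the flow cytometer immediately. Values are the mean of three independent experiments.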
In general terms: A flow cytometer gives signals particle by particle.

For assay [3], the system named is HeLa. The assay is described as follows: Effect on mitochondrial membrane potential in human HeLa cells assessed as shift change at 5 uM after 1 hrs by Rhodamine 123 dye-based fluorescence assay. Format: functional, cell-based. The method, boiled down: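 Mitochondrial potential: HeLa or MCF-7 cells treated with 5 µM (final) for 1, 2, 4 and 8 h. Rhodamine 123 added, cells incubated 30 min at 37 °C, washed with PBS, and analysed by flow cytometry. Fluorescence histogram shift is compared with control.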

The target of assay [4] is c-Jun N-terminal kinase, JNK (Homo sapiens) (UniProt P45983+P53779+P45984). The assay is described as follows: Activation of JNK phosphorylation in human MCF7 cells assessed as increase in ratio of phosphorylated JNK to total JNK level at 5 uM by ELISA. The assay is classed as cell-based. The method, boiled down: (§3)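 Cell-based ELISA: HeLa or MCF-7 cells (20×10^3/well) grown overnight at 37 °C, 5% CO2, treated with 5 μM, then fixed and blocked. Probed with rabbit anti-total and anti-phospho P38, JNK or ERK1/2 (1:100), then HRP anti-rabbit IgG. Result is the phospho/total ratio; inhibitor arms use […], […] or SP600125. n=3.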
(In general: In an ELISA, binding on a coated surface is turned into a signal by an enzyme label.)

Assay [5] has as its system MCF7. The assay is described as follows: Induction of apoptosis in human MCF7 cells assessed as necrotic cells at 1 uM after 8 hrs by annexin-V FITC/propidium iodide staining based flow cytometric analysis relative to control. Format: functional. The procedure, abridged:
as §2

For assay [6], the system named is HeLa. The assay is described as follows: Induction of nitric oxide production in human HeLa cells measured over 8 hrs by Griess reaction based assay. Format: functional, cell-based. The method, boiled down: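 Cells seeded at 2×10^6 cells/well for 12 h, then exposed to 1, 5 and 10 μM compound for 8 h at 37 °C. Culture supernatant mixed with Griess reagent (0.002% N-1-naphthyl-ethylenediamine dihydrochloride, 0.5% sulfanilic acid, 14% glacial acetic acid). Nitrite read by absorbance at 550 nm and compared with vehicle group.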

Assay [7] concerns MCF7. The assay is described as follows: Induction of ERK/MAPK signal transduction pathway in human MCF7 cells assessed as increase in p21 level. The assay is classed as cell-based.
Assay [8] addresses T1, MAP kinase p38 (Homo sapiens) (UniProt O15264+Q15759+Q16539+P53778). The assay is described as follows: Activation of MAPK p38 phosphorylation in human MCF7 cells assessed as increase in ratio of phosphorylated p38 to total p38 level at 5 uM in presence of p38 kinase inhibitor […] by ELISA. The assay is classed as cell-based. The method, boiled down: as §3
In assay [9] the target is T1, MAP kinase p38 (Homo sapiens). The assay is described as follows: Activation of MAPK p38 phosphorylation in human MCF7 cells assessed as increase in ratio of phosphorylated p38 to total p38 level at 5 uM by ELISA. The assay is classed as cell-based. The method, boiled down: as §3
Assay [10] concerns MCF7. The assay is described as follows: Induction of apoptosis in human MCF7 cells assessed as late apoptotic cells at 1 uM after 8 hrs by annexin-V FITC/propidium iodide staining based flow cytometric analysis relative to control. The assay is classed as functional. The method, boiled down: as §2
For a further assay, the system named is MDA-MB-231. The assay is described as follows: Cytotoxicity against human MDA-MB-231 cells assessed as reduction in cell viability after 4 hrs by MTT assay. The assay is classed as functional, cell-based. The procedure, abridged: (§4)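 MTT: 10,000–20,000 cells/well attached for 16 h, then washed twice with serum-free RPMI. Treated with 1–200 µM for 4 h, 3 parallel runs per concentration. MTT added for 2 h; medium partly removed and isopropanol added. A590 read. Viability = (A treated − A doxorubicin)/(A medium − A doxorubicin)×100. Mean of three experiments, triplicate wells each.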
Background: Tetrazolium dyes change colour on reduction, which living cells bring about.

Assay [11] concerns MCF7. The assay is described as follows: Induction of caspase-dependent apoptosis in human MCF7 cells assessed as activation of caspase-6 at 1 to 3 uM after 24 hrs by Western blot analysis. The assay is classed as functional, cell-based. The method, boiled down: (§5)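 Cells were treated at 1, 3 and 5 µM for 24 h at 37 °C. Lysis was in ice-cold Triton X-100 buffer with protease and phosphatase inhibitors; nuclear proteins were extracted separately. Protein was quantified by BCA. Lysates were separated by electrophoresis, transferred to nitrocellulose and blocked in non-fat milk for 1 h. Primary antibody was applied overnight at 4 °C and secondary for 1 h at 28 °C. Detection was by enhanced chemiluminescence.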

Assay [12] deals with HeLa. The assay is described as follows: Induction of cell cycle arrest in human HeLa cells at 1 uM after 16 hrs by propidium iodide/RNase A staining based FACS analysis. The assay is classed as functional. The method, boiled down:
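Cells were seeded at 1 million cells/mL in 24-well plates and grown to 70% confluence. They were exposed at 1 µM for 16 h, washed in cold PBS, fixed in absolute ethanol and stored at −20 °C. Staining was with RNase A (20 µg/mL final) and PI (50 µg/mL final) for 30 min at 37 °C in the dark. Results are given as the percentage of cells in each cell-cycle phase by FACS.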

The subject of assay [13] is HeLa. The assay is described as follows: Cytotoxicity against human HeLa cells assessed as reduction in cell viability after 4 hrs by MTT assay. The assay is classed as functional, cell-based. The procedure, abridged: as §4
Assay [14] deals with HeLa. The assay is described as follows: Induction of apoptosis in human HeLa cells assessed as necrotic cells at 1 uM after 12 hrs by annexin-V FITC/propidium iodide staining based flow cytometric analysis relative to control. Format: functional. The method, boiled down: as §2
Assay [15] concerns MCF7. The assay is described as follows: Induction of apoptosis in human MCF7 cells assessed as effect on Mcl-1 long level at 1 to 3 uM after 24 hrs by Western blot analysis. Format: functional, cell-based. The method, boiled down:
as §5

Assay [16] deals with MCF7. The assay is described as follows: Induction of ROS generation in human MCF7 cells at 5 uM after 4 to 8 hrs in presence of NAC by DCFH-DA staining-based fluorescence spectrophotometric analysis. Format: functional, cell-based. The procedure, abridged: as §1
The test system of assay [17] is HeLa. The assay is described as follows: Induction of apoptosis in human HeLa cells assessed as viable cells at 1 uM after 16 hrs by annexin-V FITC/propidium iodide staining based flow cytometric analysis relative to control. Format: functional. The following applies: read-out: Activity. The method, boiled down:
as §2

Assay [18] relates to HeLa. The assay is described as follows: Induction of caspase-dependent apoptosis in human HeLa cells assessed as activation of caspase-8 at 1 to 3 uM after 24 hrs by Western blot analysis. The assay is classed as functional, cell-based. The procedure, abridged: as §5

The source made the active and inactive calls. The calls are words filed in the database; no cut-off is given here.

As to `Cn1cc(/C=N\NC(=O)c2cn(C)c3ccc(Br)cc23)c2ccccc21`, the result (in the assay on HeLa [1]; in assay [8]; in the assay with MCF7 [11]; in the assay on HeLa [12]; with MCF7 [15]; with MCF7 [16]) was inactive. In addition, the result in the assay with HeLa [18] was inactive. Moreover, the Activity is 33.51% in the assay on HeLa [2]; 0.33% in the assay with MCF7 [5]; “Dose-dependent effect” in the assay with HeLa [6]; 4.01% in the assay with MCF7 [10]; “Dose-dependent effect” with MDA-MB-231; “Dose-dependent effect” with HeLa [13]. Moreover, the Activity with HeLa [14] was found to be 0.3%. Besides, the outcome (with HeLa [3]; in [4]; with MCF7 [7]; in assay [9]) was Active. Also, the IC50 (usually the concentration needed to halve the response being measured) with MDA-MB-231 (MDA-MB-231, 4 h) worked out at 5.49 µM; in the assay on HeLa [13] (Homo sapiens, HeLa, 4 h, read-out: IC50) it was 1.69 µM. Besides, in the assay with HeLa [17], the viability at 1 µM was found to be 14.3%.
